Measurements: ChEMBL document CHEMBL4311940, “Design, Synthesis, and Biological Evaluation of 4-Methyl Quinazoline Derivatives as Anticancer Agents Simultaneously Targeting Phosphoinositide 3-Kinases and Histone Deacetylases” (J Med Chem, 2019)
The source made the active and inactive calls. No cut-off for these calls is given here.

What was measured:
[1] = tested on: HCT-116; test: Antiproliferative activity against human HCT116 cells after 96 hrs by MTT assay; type: functional, cell-based; conditions: HCT-116, 96 h
[2] = target: Histone deacetylase 1 (Homo sapiens, UniProt Q13547); test: Inhibition of recombinant C-terminal His/FLAG-tagged HDAC1 (unknown origin) expressed in baculovirus infected Sf9 insect cells using Ac-peptide as substrate preincubated for 15 mins followed by substrate addition and measured after 1 hr
[3] = target: Phosphatidylinositol 4,5-bisphosphate 3-kinase catalytic subunit alpha isoform (Homo sapiens, UniProt P42336); test: Inhibition of recombinant human PI3Kalpha using PIP2 as substrate incubated for 1 hr by kinase-glo assay
[4] = tested on: HCT-116; test: Induction of apoptosis in human HCT116 cells assessed as live cells at 500 nM after 48 hrs by Annexin V-FITC/propidium iodide staining-based flow cytometric analysis (reference value: 89.6%); type: functional
[5] = tested on: HCT-116; test: Induction of apoptosis in human HCT116 cells assessed as early apoptotic cells at 500 nM after 48 hrs by Annexin V-FITC/propidium iodide staining-based flow cytometric analysis (reference value: 1.33%); type: functional
[6] = tested on: HCT-116; test: Induction of apoptosis in human HCT116 cells assessed as late apoptotic cells at 500 nM after 48 hrs by Annexin V-FITC/propidium iodide staining-based flow cytometric analysis (reference value: 3.87%); type: functional
[7] = tested on: HCT-116; test: Induction of apoptosis in human HCT116 cells assessed as necrotic cells at 500 nM after 48 hrs by Annexin V-FITC/propidium iodide staining-based flow cytometric analysis (reference value: 5.23%); type: functional
[8] = tested on: HCT-116; test: Induction of cell cycle arrest in human HCT116 cells assessed as accumulation at G2/M phase at 500 nM after 24 hrs by propidium iodide/RNase staining-based FACS analysis; type: functional
Procedure, shortened: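 HCT116 cells cultured overnight in 6-well plates, exposed to compound at various concentrations for 24 h; FxCycle PI/RNase staining and flow cytometry for cell cycle phase distribution.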

[9] = tested on: THP-1; test: Antiproliferative activity against human THP1 cells after 96 hrs by MTT assay; type: functional, cell-based; conditions: THP-1, 96 h
[10] = tested on: K562; test: Antiproliferative activity against human K562 cells after 96 hrs by MTT assay; type: functional, cell-based; conditions: K562, 96 h
[11] = tested on: MCF7; test: Antiproliferative activity against human MCF7 cells after 96 hrs by MTT assay; type: functional, cell-based; conditions: MCF7, 96 h
[12] = tested on: MDA-MB-453; test: Antiproliferative activity against human MDA-MB-453 cells after 96 hrs by MTT assay; type: functional, cell-based; conditions: MDA-MB-453, 96 h
[13] = tested on: HCT-8; test: Antiproliferative activity against human HCT8 cells after 96 hrs by MTT assay; type: functional, cell-based; conditions: HCT-8, 96 h
[14] = tested on: U-87 MG; test: Antiproliferative activity against human U87 cells after 96 hrs by MTT assay; type: functional, cell-based, U-87MG ATCC
[15] = tested on: NCI-H460; test: Antiproliferative activity against human NCI-H460 cells after 96 hrs by MTT assay; type: functional, cell-based; conditions: NCI-H460, 96 h
[16] = tested on: NCI-H1299; test: Antiproliferative activity against human NCI-H1299 cells after 96 hrs by MTT assay; type: functional, cell-based; conditions: NCI-H1299, 96 h
[17] = tested on: Capan-2; test: Antiproliferative activity against human Capan2 cells after 96 hrs by MTT assay; type: functional, cell-based; conditions: Capan-2, 96 h
[18] = tested on: SW1990; test: Antiproliferative activity against human SW1990 cells after 96 hrs by MTT assay; type: functional, cell-based; conditions: SW1990, 96 h
[19] = tested on: DU-145; test: Antiproliferative activity against human DU145 cells after 96 hrs by MTT assay; type: functional, cell-based; conditions: DU-145, 96 h
[20] = tested on: HGC-27; test: Antiproliferative activity against human HGC27 cells after 96 hrs by MTT assay; type: functional, cell-based; conditions: HGC-27, 96 h
[21] = tested on: HepG2; test: Antiproliferative activity against human HepG2 cells after 96 hrs by MTT assay; type: functional, cell-based; conditions: HepG2, 96 h
[22] = tested on: Huh-7; test: Antiproliferative activity against human HuH7 cells after 96 hrs by MTT assay; type: functional, cell-based; conditions: Huh-7, 96 h
[23] = tested on: Bel-7402; test: Antiproliferative activity against human Bel7402 cells after 96 hrs by MTT assay; type: functional, cell-based; conditions: Bel-7402, 96 h
[24] = tested on: HCT-116; test: Potency index, ratio of IC50 for SAHA to test compound IC50 for human HCT116 cells; type: functional

Chain of Phosphatidylinositol 4,5-bisphosphate 3-kinase catalytic subunit alpha isoform (P42336 whole entry, canonical isoform): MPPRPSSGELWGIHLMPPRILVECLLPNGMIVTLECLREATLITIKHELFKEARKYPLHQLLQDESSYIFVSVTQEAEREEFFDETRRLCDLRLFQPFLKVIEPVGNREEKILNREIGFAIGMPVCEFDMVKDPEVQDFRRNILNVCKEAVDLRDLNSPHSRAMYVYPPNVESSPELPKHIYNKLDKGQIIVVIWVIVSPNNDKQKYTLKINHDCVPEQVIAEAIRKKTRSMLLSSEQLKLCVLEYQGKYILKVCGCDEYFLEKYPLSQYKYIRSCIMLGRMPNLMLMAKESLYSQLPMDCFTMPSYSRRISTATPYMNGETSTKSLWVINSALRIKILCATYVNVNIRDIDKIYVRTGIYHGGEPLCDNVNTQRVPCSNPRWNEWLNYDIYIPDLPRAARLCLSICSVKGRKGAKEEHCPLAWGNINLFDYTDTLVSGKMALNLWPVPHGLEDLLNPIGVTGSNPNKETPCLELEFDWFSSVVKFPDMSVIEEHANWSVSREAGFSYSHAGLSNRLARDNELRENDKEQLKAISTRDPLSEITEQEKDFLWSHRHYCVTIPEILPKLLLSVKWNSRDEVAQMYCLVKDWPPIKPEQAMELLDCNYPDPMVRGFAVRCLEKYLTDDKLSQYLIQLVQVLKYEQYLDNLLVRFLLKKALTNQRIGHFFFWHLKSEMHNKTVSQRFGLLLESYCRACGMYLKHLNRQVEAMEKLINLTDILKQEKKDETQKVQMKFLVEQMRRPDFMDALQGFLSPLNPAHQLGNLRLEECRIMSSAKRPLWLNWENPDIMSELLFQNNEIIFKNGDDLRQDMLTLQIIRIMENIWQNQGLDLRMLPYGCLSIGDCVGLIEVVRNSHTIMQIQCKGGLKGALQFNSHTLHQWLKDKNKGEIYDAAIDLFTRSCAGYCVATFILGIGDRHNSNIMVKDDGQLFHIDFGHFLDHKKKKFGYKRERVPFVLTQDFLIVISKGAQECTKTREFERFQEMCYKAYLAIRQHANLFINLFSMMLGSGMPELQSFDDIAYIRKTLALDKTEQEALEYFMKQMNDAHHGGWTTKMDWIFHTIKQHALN
Chain of Histone deacetylase 1 (Q13547 whole entry, canonical isoform): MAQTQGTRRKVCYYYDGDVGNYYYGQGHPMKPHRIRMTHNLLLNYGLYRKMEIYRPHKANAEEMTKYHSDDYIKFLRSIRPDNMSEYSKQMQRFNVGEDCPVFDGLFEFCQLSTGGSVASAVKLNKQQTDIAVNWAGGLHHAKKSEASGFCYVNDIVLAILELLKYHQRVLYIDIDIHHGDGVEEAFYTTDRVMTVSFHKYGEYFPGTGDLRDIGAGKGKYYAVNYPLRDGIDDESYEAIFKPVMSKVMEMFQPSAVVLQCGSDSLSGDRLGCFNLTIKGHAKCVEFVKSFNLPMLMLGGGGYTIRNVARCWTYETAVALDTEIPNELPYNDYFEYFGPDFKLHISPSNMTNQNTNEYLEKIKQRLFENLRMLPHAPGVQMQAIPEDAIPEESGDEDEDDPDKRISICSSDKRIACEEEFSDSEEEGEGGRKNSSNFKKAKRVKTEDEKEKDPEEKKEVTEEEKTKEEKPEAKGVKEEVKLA

IC50 [1] [nM]	IC50 [2] [nM]	IC50 [3] [nM]	Compound	other results
250	3.3	48	COc1ncc(-c2cc(OCCCCN(C)c3ncc(C(=O)NO)cn3)c3ncnc(C)c3c2)cc1F	–
7200	6.3	0.69	COc1ncc(-c2cc(OCCCCCCC(=O)NO)c3ncnc(C)c3c2)cc1NS(=O)(=O)c1ccc(F)cc1F	–
1400	3.3	54	COc1ncc(-c2cc(OCCCCCCCC(=O)NO)c3ncnc(C)c3c2)cc1F	–
2900	11	1.1	COc1ncc(-c2cc(OCCCN(C)c3ncc(C(=O)NO)cn3)c3ncnc(C)c3c2)cc1NS(=O)(=O)c1ccc(F)cc1F	–
82	2.4	94	COc1ncc(-c2cc(OCCCN(C)c3ncc(C(=O)NO)cn3)c3ncnc(C)c3c2)cc1F	–
800	3.7	143	COc1ccc(-c2cc(OCCCCCCCC(=O)NO)c3ncnc(C)c3c2)cn1	–
540	30	58	COc1ccc(-c2cc(OCCCCCC(=O)NO)c3ncnc(C)c3c2)cn1	–
96	2	43	COc1ncc(-c2cc(OCCN(c3ncc(C(=O)NO)cn3)C(C)C)c3ncnc(C)c3c2)cc1F	–
9300	11	41	COc1ncc(-c2cc(OCCCCNc3ncc(C(=O)NO)cn3)c3ncnc(C)c3c2)cc1F	–
1400	84	51	COc1ccc(-c2cc(OCCCCC(=O)NO)c3ncnc(C)c3c2)cn1	–
1300	–	–	Nc1cc(C(F)(F)F)c(-c2cc(N3CCOCC3)nc(N3CCOCC3)n2)cn1 [BUPARLISIB]	Activity [4]: 84.7%; Activity [5]: 5.22%; Activity [6]: 6.61%; Activity [7]: 3.46%; Activity [8]: Active; IC50 [9]: 12000 nM; IC50 [10]: 7900 nM; IC50 [11]: 5700 nM; IC50 [12]: 370 nM; IC50 [13]: 1700 nM; IC50 [14]: 4800 nM; IC50 [15]: 3200 nM; IC50 [16]: 3600 nM; IC50 [17]: 42000 nM; IC50 [18]: 1300 nM; IC50 [19]: 45000 nM; IC50 [20]: 990 nM; IC50 [21]: 3200 nM; IC50 [22]: 2000 nM; IC50 [23]: 13000 nM
350	303	0.6	COc1ncc(-c2cc(OCCCCC(=O)NO)c3ncnc(C)c3c2)cc1NS(=O)(=O)c1ccc(F)cc1F	–
5	–	–	COc1ccc(-c2nc(N3CCOCC3)c3sc(CN(C)c4ncc(C(=O)NO)cn4)cc3n2)cn1 [FIMEPINOSTAT]	IC50 [10]: 280 nM; IC50 [11]: 41 nM; IC50 [12]: 9 nM; IC50 [13]: 5 nM; IC50 [14]: 7 nM; IC50 [15]: 150 nM; IC50 [16]: 25 nM; IC50 [17]: 7 nM; IC50 [18]: 180 nM; IC50 [19]: 560 nM; IC50 [20]: 41 nM; IC50 [21]: 15 nM; IC50 [22]: 560 nM; IC50 [23]: 13 nM
760	3	162	COc1ccc(-c2cc(OCCCCCCCCC(=O)NO)c3ncnc(C)c3c2)cn1	–
2100	4	43	COc1ncc(-c2cc(OCCCNc3ncc(C(=O)NO)cn3)c3ncnc(C)c3c2)cc1F	–
580	2.2	116	COc1ncc(-c2cc(OCCCCCCCCC(=O)NO)c3ncnc(C)c3c2)cc1F	–
540	39	0.66	COc1ncc(-c2cc(OCCCCCC(=O)NO)c3ncnc(C)c3c2)cc1NS(=O)(=O)c1ccc(F)cc1F	–
100	2.5	213	COc1ccc(-c2cc(OCCCN(C)c3ncc(C(=O)NO)cn3)c3ncnc(C)c3c2)cn1	–

IC50 [1] [nM]	IC50 [2] [nM]	IC50 [3] [nM]	Compound	other results
1200	37	30	COc1ncc(-c2cc(OCCCCCC(=O)NO)c3ncnc(C)c3c2)cc1F	–
530	1.7	1.8	COc1ncc(-c2cc(OCCN(C)c3ncc(C(=O)NO)cn3)c3ncnc(C)c3c2)cc1NS(=O)(=O)c1ccc(F)cc1F	–
1500	1.8	0.63	COc1ncc(-c2cc(OCCCCCCCC(=O)NO)c3ncnc(C)c3c2)cc1NS(=O)(=O)c1ccc(F)cc1F	–
> 10000	42	5.1	COc1ncc(-c2cc(OCCCCCC(=O)NO)c3ncnc(C)c3c2)cc1NS(C)(=O)=O	–
–	–	–	O=C(CCCCCCC(=O)Nc1ccccc1)NO [VORINOSTAT]	Activity [4]: 87.7%; Activity [5]: 2.72%; Activity [6]: 5.21%; Activity [7]: 4.33%; Activity [8]: Active
39	1.6	82	COc1ccc(-c2cc(OCCN(c3ncc(C(=O)NO)cn3)C(C)C)c3ncnc(C)c3c2)cn1	–
> 10000	37	1.3	COc1ncc(-c2cc(OCCCC(=O)NO)c3ncnc(C)c3c2)cc1NS(=O)(=O)c1ccc(F)cc1F	–
22	2.1	195	CCN(CCOc1cc(-c2ccc(OC)nc2)cc2c(C)ncnc12)c1ncc(C(=O)NO)cn1	–
30	1.3	73	COc1ncc(-c2cc(OCCN(C)c3ncc(C(=O)NO)cn3)c3ncnc(C)c3c2)cc1F	–
11000	4.9	4	COc1ncc(-c2cc(OCCCCCCCCC(=O)NO)c3ncnc(C)c3c2)cc1NS(C)(=O)=O	–
140	1.3	102	COc1ccc(-c2cc(OCCCCCCC(=O)NO)c3ncnc(C)c3c2)cn1	Ratio IC50 [24]: 10
39	2.6	72	CCN(CCOc1cc(-c2cnc(OC)c(F)c2)cc2c(C)ncnc12)c1ncc(C(=O)NO)cn1	–
> 10000	166	68	COc1ccc(-c2cc(OCC(=O)NO)c3ncnc(C)c3c2)cn1	–
37000	1.3	2.3	COc1ncc(-c2cc(OCCCCCCC(=O)NO)c3ncnc(C)c3c2)cc1NS(C)(=O)=O	–
4000	8.9	0.9	COc1ncc(-c2cc(OCCCCCCCCC(=O)NO)c3ncnc(C)c3c2)cc1NS(=O)(=O)c1ccc(F)cc1F	–
4600	5.3	43	COc1ncc(-c2cc(OCCNc3ncc(C(=O)NO)cn3)c3ncnc(C)c3c2)cc1F	–
3400	2.1	3.9	COc1ncc(-c2cc(OCCCCCCCC(=O)NO)c3ncnc(C)c3c2)cc1NS(C)(=O)=O	–
> 10000	91	73	COc1ccc(-c2cc(OCCCC(=O)NO)c3ncnc(C)c3c2)cn1	–
